# Results collected from several papers.
# Compare with care: the assays were run in different laboratories.
# Target: Mitogen-activated protein kinase kinase kinase 11 (MAP3K11, Homo sapiens, UniProt Q16584)
SMILES,test,conditions,measurement,result
C#Cc1cc(-c2cc(Nc3nc(N[C@@H](C)c4ccc(F)cn4)ncc3Cl)n[nH]2)ccc1C=O,"enzyme activity, inhibitor",0.2 µM,inhibition,72.5%
CCCCC(=O)Nc1ccc(-c2ccc3ncn(CCC)c(=O)c3c2)cn1,"binding, competition with immobilised ligand",0.5 µM,remaining binding,82%
C=CC(=O)N1CCC[C@@H](n2nc(-c3ccc(Oc4ccccc4)cc3)c3c(N)ncnc32)C1,"enzyme activity, inhibitor",1 µM,inhibition,0%
C1=C/COCc2cc(ccc2OCCN2CCCC2)Nc2nccc(n2)-c2cccc(c2)COC/1,cell-free assay,0.1 µM,remaining signal,100%
COc1ccc2[nH]c3c4[nH]c5ccc(OC)cc5c4c4c(c3c2c1)C(=O)NC4=O,binding,1 µM,remaining binding,5.6%
C=CC(=O)N1CCC([C@@H]2CCNc3c(C(N)=O)c(-c4ccc(Oc5ccccc5)cc4)nn32)CC1,"enzyme activity, inhibitor",1 µM,inhibition,0%
CN1CCN(C(=O)c2ccc(NC(=O)Nc3ccc(N(C)c4ccnc(Nc5ccc(CS(C)(=O)=O)cc5)n4)cc3)cc2)CC1,binding,1 µM,remaining binding,91%
CC(C)S(=O)(=O)c1ccc2nccc(Nc3ccc4sc(C5CCCC5)nc4c3)c2c1,"enzyme activity, inhibitor",1 µM,activity vs control,98%
